Cneo AK release: Cryptococcus neoformans lysis via adenylate kinase release; AID 651654; C. neoformans lysis, adenylate kinase release luminescence, 4 h; normalised: neutral wells 0, clomiphene wells 100; lysis activity, % at 15 µM; 360,000 tested, 0.2% active;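 active = mean lysis activity across replicates of at least 80%, whatever share of replicates individually reach that level; inactive = mean lysis activity below 80%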
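Test system: log-phase Cryptococcus neoformans yeast cells. Input: 5 × 10^6 yeast cells/mL. Medium: fresh YPD growth medium. Doses: single dose. Incubation: static 4 h at 37 °C with compound, 1 h detection. Measured by: luminescent adenylate kinase detection reagent. Read-out: signal increase indicating cell lysis. Benchmarks: Clomiphene.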
ERAP1 HTS inh: blocks human ERAP1 aminopeptidase activity | 340,000 tested, 0.15% active | AID 652197 | recombinant ERAP1, Leu-AMC fluorescence, 60 min | inhibition, % at 10.7 µM;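 active = mean replicate inhibition of at least 30%, or all replicates individually reaching that 30% level; inactive = mean below 30% and not every replicate reaching it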;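 also: 0% = neutral control wells and 100% = L-leucinethiol positive control wells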
FGF22 binding: shifts melting point of recombinant human FGF22; Q9HCT0; recombinant FGF22 thermal shift, SYPRO orange fluorescence; percent of sucrose octasulfate shift, DMSO zero; activity (Tm shift, normalised), % at 9.99 µM; AID 651658; 340,000 tested, 1.5% active;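 active = mean Tm shift, scaled 0 neutral to 100 positive control, at about 1.3% or above, every replicate too, limit read from the data; inconclusive = no clear call, values can overlap the other calls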
Target sequence (Q9HCT0 whole entry, looked up): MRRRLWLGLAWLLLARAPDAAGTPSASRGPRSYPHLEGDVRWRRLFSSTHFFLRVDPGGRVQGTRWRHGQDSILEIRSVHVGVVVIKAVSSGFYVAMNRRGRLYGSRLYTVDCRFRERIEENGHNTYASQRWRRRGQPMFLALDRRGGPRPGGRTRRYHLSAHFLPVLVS
Ecoli rRNA inh: inhibits bacterial ribosomal RNA function over humanized ribosomes. E. coli WT GFP vs humanized-ribosome RFP mutants, fluorescence, 24 h; hits give low values; DMSO median 0, no signal -100. GFP signal change (wild-type ribosome), % (concentration not given with the values). 350,000 tested, 1.6% active. AID 720706;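 active = significant combined selectivity score with lowered wild-type GFP, culture density cut under 30%, mutant RFP and density less affected; inactive = any of these conditions unmet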
PGC1a acetyl inh: PGC1a acetylation modulation, inhibitor mode; 350,000 tested, 0.17% active; AID 651687; inhibition, % at 15.6 µM; U2OS PGC1a acetylation, AlphaScreen anti-acetyl-lysine; with virally co-expressed GCN5 acetyltransferase;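 active = every replicate shows inhibition of at least 40%; inconclusive = mean inhibition at least 40% but some replicate below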;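 also: 0% = neutral control wells and 100% = positive control wells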
HIV Env fusion: inhibitors of HIV Env-mediated cell fusion. inhibition, % at 12.3 µM. HeLa-JRFL Env/CEM21 cell fusion, luciferase. 360,000 tested, 1.1% active;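 active = mean replicate inhibition score of at least 50 and every replicate individually at or above 50; inconclusive = only one of the two criteria met; inactive = mean below 50 and not all replicates reaching 50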;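 also: 0% = plate neutral controls and 100% = maraviroc near 300 nM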
Starred values were filed as active, the others as inactive; i = inactive; u = inconclusive; x = not tested or not shown; ! = not confirmed by another sample; [ ] = remark or other dose. Hits are enriched below; roughly 3.5% of the tested compounds scored in any of these assays.

SMILES	Cneo AK release	ERAP1 HTS inh	FGF22 binding	Ecoli rRNA inh	PGC1a acetyl inh	HIV Env fusion
Cc1cc(N2CCCCC2)ccc1[N+](=O)[O-]	x	-3	0	-43*	x	-3
COCCNC(=O)c1cc2sc3ccccc3c2s1	-1	x	x	x	-15	-110
CCCc1ccc(OCc2ccc(C(=O)Nc3cccc(C)n3)o2)c(OC)c1	x	-2	1	0	x	11
O=C(NCCSCc1ccco1)Nc1ccccc1	-2	-9	0	5	1	x
C[C@H](CO)N1C[C@H](C)[C@H](CN(C)S(=O)(=O)c2ccc(F)cc2)Oc2ncc(/C=C/c3ccccc3)cc2C1=O	-1	3	0	1	-3	50*![16.7 µM]
O=C(COC(=O)C1CC1)Nc1ncc(C(F)(F)F)cc1Cl	x	-4	44*	20	4	-10
Cc1cc(C(F)(F)F)nc(SCCN2CCOCC2)c1C#N	1	0	43*	2	6	21
O=C(C[C@@H]1CC[C@H]2[C@@H](COC[C@H](O)CN2Cc2ccc(Oc3ccccc3)cc2)O1)Nc1nccs1	88*	2	0	-47	-9	48[16.7 µM]
Cc1ccc(C(=O)NCCCCNC(=O)c2ccc(C)o2)o1	0	x	x	x	-2	x
OCCN=C1CCCc2c1[nH]c1ccc(Cl)cc21	x	x	0	1	x	67*
COC(=O)Cc1nnn2c1[C@H](C)[C@@H](OC)c1cccc(Cl)c1-2	x	-2	82*	10	x	-16
C[C@@H]1CN([C@@H](C)CO)C(=O)Cc2cc(NC(=O)c3ccncc3)ccc2O[C@H]1CN(C)Cc1ccc(Cl)c(Cl)c1	15	-1	0	-7	2	73*[16.7 µM]
CCOC(=O)NC(N(O)c1cccc(Cl)c1)C(Cl)(Cl)Cl (stereo unspecified)	-1	-2	-1	-28*	-27	-8
CCc1nc2ccccc2n1CCc1ccccc1	x	-3	0	-24*	2	9
COc1ccc(NC(=O)Nc2ccc3c(c2)C(=O)N([C@@H](C)CO)C[C@@H](C)[C@H](CN(C)S(=O)(=O)c2ccc(C)cc2)O3)cc1	3	-2	0	-6	3	-22[16.7 µM]
COc1ccc2c(=O)c(C(=O)NCc3ccccc3)c[nH]c2c1	-2	4	0	-2	x	5
COc1ccc(Cn2c(O)c(C=Nc3ccccc3C(=O)O)c3ccccc3c2=O)cc1	4	-2	1	-13	8	16
COC(=O)C1=C(C)OC(N)=C(C#N)C1c1ccccc1 (stereo unspecified)	-1	x	x	x	-7	-221
Nc1nnc(SCCOc2ccccc2)s1	-1	2	0	-5	2	x
CCc1ccc(S(=O)(=O)Nc2cccc(-c3ccc4nncn4n3)c2)s1	x	-3	43*	x	x	i
CCOC(=O)c1sc2nc3c(SCCC(=O)O)cc(C(=O)c4cc(OC)ccc4O)cn3c(=O)c2c1C	x	-3	0	0	-2	72*
O=C(C[C@@H]1CC[C@H](NC(=O)c2cccc(F)c2)[C@H](CO)O1)NCc1ccc(Oc2ccccc2)cc1	-3	1	0	1	-15	62*[16.7 µM]
Cc1ccc(-c2ccc(=O)n(Cc3c(F)cccc3Cl)n2)cc1	-1	-5	0	-27*	4	16
CCOc1ccc(NC(=S)N2CCN(C/C=C/c3ccccc3)CC2)cc1	x	-1	0	-28*	-1	21
CC(C)C(=O)N1CCN(c2cc(N3CCN(C)CC3)c(F)cc2[N+](=O)[O-])CC1	x	1	0	10	24	18
SMILES	Cneo AK release	ERAP1 HTS inh	FGF22 binding	Ecoli rRNA inh	PGC1a acetyl inh	HIV Env fusion
Cc1cc(C(=O)NCCC(C)C)c2ccccc2n1	0	0	0	5	3	3
O=C(Cc1ccc(Cl)cc1)SCc1ccccc1	0	-2	44*	6	-3	x
COc1ccccc1C#Cc1ccc2c(c1)[C@H]1[C@H](CCN1S(=O)(=O)c1ccccc1)[C@@H](CO)N2	x	-1	0	1	-8	x
O=C(NCc1ccco1)c1cnn2c1NC(c1ccc(Br)cc1)CC2C(F)(F)F (stereo unspecified)	0	x	x	x	1	x
CC1Cc2ccccc2N1C(=O)CSc1nc2c(c(=O)n(C)c(=O)n2C)n1Cc1ccccc1 (stereo unspecified)	-5	x	x	x	12	56*
Cc1cc(/C=N/NC(N)=S)c(C)n1-c1ccc(Cl)c(Cl)c1	x	11	0	-3	x	-14
O=C(NCC1CCCO1)c1ccc(S(=O)(=O)N2CCCCC2)cc1 (stereo unspecified)	2	x	x	x	-16	-15
COc1cccc(NC(=O)CSc2ncc(S(=O)(=O)c3ccccc3)c(=O)[nH]2)c1	1	-1	1.8*	2	6	7
Cc1noc(C)c1S(=O)(=O)N(C)C[C@@H]1Oc2ccc(NC(=O)Nc3cccc4ccccc34)cc2CC(=O)N([C@H](C)CO)C[C@@H]1C	-2	2	-1	2	-7	79*[16.7 µM]
C[C@@H]1CN([C@@H](C)CO)C(=O)Cc2cc(NC(=O)Nc3ccccc3)ccc2O[C@@H]1CN(C)C(=O)Nc1ccccc1	2	-3	1	-7	x	8[16.7 µM]
CN(Cc1ccnc2ccccc12)C(=O)C1CCC(=O)N(Cc2ccccc2F)C1 (stereo unspecified)	-1	-1	0	-1	0	x
Oc1ccc(CN2CCCCC2)c2cccnc12	1	0	0	-7	25	x
CC(C)(O)C#Cc1ccc(C(=O)NC(CCCNC(N)=O)C(=O)O)s1 (stereo unspecified)	1	0	0	14	82*	-5
O=C1CCC(C(=O)N(CCO)Cc2ccccc2)CN1CCCN1CCOCC1 (stereo unspecified)	2	-1	0	4	-12	-11
CN(C)CCNC(=O)c1cccc(NS(=O)(=O)c2ccc(Cl)c(Cl)c2)c1	-1	6	1	-13	-4	4
COc1ccc(NC(=O)N(C)C[C@@H]2Oc3cc(-c4cccc(C(=O)N(C)C)c4)ccc3S(=O)(=O)N([C@H](C)CO)C[C@H]2C)cc1	x	x	x	1	17	-8[16.7 µM]
C[C@H]1CN([C@@H](C)CO)C(=O)CCCn2nncc2CO[C@H]1CN(C)C	-15	1	0	2	-1	8[16.7 µM]
Cc1cc(CSc2nc(C)cc(=O)[nH]2)c2ncccc2c1	x	8	43*	14	x	-7
O=C(CC1CC1)N1[C@H](CO)[C@H]2c3ccccc3N(S(=O)(=O)c3ccc(F)cc3)C[C@H]21	0	1	0	-4	2	x
CCn1c(CSc2nc(C)cc(C)n2)nnc1SCC(=O)Nc1ccccc1	-2	x	x	x	x	-23
C[C@@H]1CN([C@H](C)CO)C(=O)c2cc(N(C)C)ccc2O[C@@H]1CN(C)C(=O)Nc1ccc(C(F)(F)F)cc1	107*	2	0	-26	0	x

Screening data deposited in PubChem BioAssay by Broad Institute.
